Hits are enriched below; roughly 5.6% of the tested compounds scored in any of these assays.
CHOP UPR activ: activators of apoptotic arm of unfolded protein response (CHOP); activation, % at 10 µM; 330,000 compounds, 0.34% hits; CHO-CHOP luciferase reporter, UPR activation, luminescence; percent of tunicamycin response over DMSO baseline;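 active means at 10 µM dose, activation of 40% or more, normalized to positive control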;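 further: 100% = tunicamycin at 10 µg/mL and 0% = DMSO alone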
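Assay system: CHO-CHOP cells, stable luciferase reporter of PERK-eIF2a-CHOP signalling / Buffer or medium: F12 plus 10% serum / Compound dosing: one dose, 10 µM in 0.5% DMSO / Times: 6 h compound treatment, 37 °C / Technique: luciferase luminescence / Read-out: % reporter activation, DMSO baseline versus tunicamycin full activation / Benchmarks: tunicamycin and DMSO controls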
MPTP block: permeability transition pore inhibition. AID 602449. inhibition, % at 10 µM. isolated mouse mitochondria, Ca2+ swelling absorbance, 30 min. 360,000 compounds, 1.4% hits;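 active means inhibition of 50% or more, scaled per plate between neutral and stimulator controls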;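 further: 0% = DMSO wells given calcium and 100% = 1 mM EGTA wells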
UPR XBP1 act: activators of adaptive arm of unfolded protein response (XBP1). 330,000 compounds, 0.33% hits. activation, % at 20 µM. CHO-XBP1 luciferase reporter, IRE1-XBP1 UPR activation, luminescence; percent of tunicamycin response, DMSO as zero;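 active means versus positive control, 20 µM dose yields 30% or more activation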;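 further: 100% = tunicamycin at 10 µg/mL and 0% = DMSO only wells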
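Material: CHO cell line with stable XBP1 luciferase reporter; buffer or medium: F12 medium containing 10% fetal bovine serum; compound: single point, 20 µM final compound, 1% DMSO; incubation: 6 h treatment, 37 °C; measured by: glow luminescence from Steady-Glo reagent; evaluation: activation, % of tunicamycin; control set: tunicamycin high, DMSO low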
aDG glyco up: increases alpha dystroglycan glycosylation | activation, % at 10 µM | 360,000 compounds, 0.22% hits | AID 624168 | Pro5-aDG cells, alpha-DG glycosylation AlphaScreen (IIH6); 0% Pro5, 100% B10-LARGE cell signal;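 active means activation of at least 8% versus controls, or a plate z-score of at least 8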;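 further: Pro5 are CHO cells carrying HIG-tagged alpha-DG that lacks glycosylation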
GRIN3A LBD mod: NR3A (human) ligand-binding domain modulation; NR3A LBD differential scanning fluorimetry, Tm shift; 0% = protein alone, 100% = glycine-bound protein; Tm shift relative to glycine control, % at 25 µM; 340,000 compounds, 2.5% hits; AID 1259313;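 active means melting temperature shift of at least 10% of the positive control shift, at one fixed dose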
CHOP inhibitor: inhibitors of CHOP induction in ER stress response | inhibition, % at 10 µM | AID 2732 | 220,000 compounds, 3.8% hits | CHO-K1 CHOP-promoter luciferase, tunicamycin-induced, 15-18 h;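 active means compounds that reduced the stress-induced luciferase reporter signal by more than about 70% of percent inhibition, limit read from the data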;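 further: 0% = tunicamycin plus vehicle and 100% = wells without tunicamycin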
UPR CHOP confirm: confirmation of apoptotic unfolded protein response (CHOP) activators; 1,000 compounds, 64% hits; shares compounds with CHOP UPR activ; CHO-CHOP cells, CHOP-luciferase reporter luminescence; percent of tunicamycin response, DMSO as zero; activation, % at 10 µM; in the data active means activation above about 33%;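 further: 0% = DMSO wells and 100% = tunicamycin 10 µg/mL wells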
An asterisk follows results filed as active; / = no result shown.

SMILES	CHOP UPR activ	MPTP block	UPR XBP1 act	aDG glyco up	GRIN3A LBD mod	CHOP inhibitor	UPR CHOP confirm
S=C(Nc1ccccn1)c1ccccn1	165*	-4	16	0	1	-38	126*
O=C(CSc1ccccn1)Nc1nonc1[N+](=O)[O-]	85*	1	-6	4	2	/	42*
Cn1c(=O)c2[nH]c(SCCN3CCOCC3)nc2n(C)c1=S	/	-2	/	0	-2	/	/
CC(C)Cc1nc(N2CCN(C(=O)C(C)C)CC2)c(C#N)c2c1CCC2	40*	0	-3	0	-1	-8	0
Cc1ccc(-c2ccc(/C=C/C(=O)c3ccccc3)o2)cc1	193*	10	0	0	-10	30	2
CCc1nnc(NC(=O)c2sc3nc4c(cc3c2N)CCCCC4)s1	7	1	3	0	-3	-32	/
Cc1ccc(Sc2nc3ccc(C)cn3c(=O)c2/C=N/O)cc1	52*	1	10	0	-2	45	0
CCN(CC)c1ccc(C(=O)OCc2cc(=O)oc3cc(O)ccc23)cc1	54*	1	78*	0	4	51	22
N#Cc1cn(Cc2ccco2)c(=O)[nH]c1=O	/	-2	/	0	-2	/	/
O=C(NNc1cccc(Cl)n1)Nc1ccc(Cl)cc1	-1	6	-1	0	-1	9	/
CC(C)(C)c1cc(C(=O)NN)n(Cc2ccc(F)cc2)n1	-2	2	0	0	0	-2	/
O=C1ON=C(c2ccc(Cl)cc2)/C1=C/c1ccc(O)cc1	107*	/	-2	/	-6	-45	21
Cc1ccc(C)c(Cn2nnc3c(=O)[nH]c(C4CCN(C(=O)c5ccco5)CC4)nc32)c1	1	-1	3	0	1	/	/
COc1ccccc1NS(=O)(=O)c1cccc(NC(=O)c2cncc(Br)c2)c1	-2	1	-2	1	0	/	/
C=Cc1cnc([N+](=O)[O-])n1C	/	1	/	1	/	/	/
CCn1cc(CN2CCC(n3nccc3NC(=O)C3CCCC3)CC2)cn1	-1	-2	-5	0	0	/	/
Cc1ccc(S(=O)(=O)N2CCCC2)cc1C(=O)NCc1ccccc1CN1CCCC1	1	1	0	0	3	/	/
CCN=c1scc(C)n1/N=C/c1ccc(O)c(O)c1O	79*	7	7	0	-1	10	9
COc1cc(/C=C/[N+](=O)[O-])ccc1OC(=O)c1cc2ccccc2oc1=O	120*	8	-10	0	5	/	-4
CN(CC/C=C1/c2ccccc2CSc2ccccc21)CCCO	0	-1	1	1	-6	1	/
Cc1ccc2cccc(NS(=O)(=O)c3ccccc3)c2n1	446*	/	0	/	1	/	94*
CC(C)(C)OC(=O)C[C@H]1C/C=C\C[C@H](CC(=O)NCCO)C(=O)N[C@@H](Cc2ccccc2)COC1=O	1	1	-5	0	-1	/	/
O=c1nc(Nc2cccc(Cl)c2)oc2cc(Cl)oc(=O)c12	41*	1	-2	0	-8	5	73*
COc1cc(/C=C(/C(=O)c2cccs2)c2nc3ccccc3[nH]2)cc(OC)c1O	126*	4	8	0	-3	-90	161*
Cc1ccc2oc(Nc3nc(-c4ccccc4)cc(=O)[nH]3)nc2c1	364*	/	28	/	-4	101*	423*
SMILES	CHOP UPR activ	MPTP block	UPR XBP1 act	aDG glyco up	GRIN3A LBD mod	CHOP inhibitor	UPR CHOP confirm
Cc1ccc(S(=O)(=O)Nc2cccc3cccnc23)c([N+](=O)[O-])c1	404*	-2	-4	1	-11	/	743*
Cc1cc(C)nc(N2CCCC(C(=O)NCc3ccccc3F)C2)n1 (stereo not given)	-1	0	-2	0	-2	2	/
Cc1nc([N+](=O)[O-])c(Br)n1CC(=O)c1ccc(Cl)cc1	58*	-1	-6	0	-1	-64	60*
COc1cc(/C=C/C(=O)OCC(=O)N2c3ccccc3NC(=O)C2(C)C)cc(OC)c1OC	-2	-3	2	-1	-4	/	/
Cn1cc(C2CC(c3ccccc3)=NN2C(=O)c2ccccc2)c2ccccc21 (stereo not given)	1	2	-1	0	-1	67	/
O=C(Nc1nc2c(F)cc(F)cc2s1)c1ccccn1	83*	0	-2	-1	-2	79*	186*
Cc1ccc2[nH]cc(C(=O)CCl)c2c1	348*	-1	-6	1	38*	47	189*
CCOc1c(O)ccc(/C=C2\SC(=S)NC2=O)c1[N+](=O)[O-]	0	-1	-3	0	6	-7	/
O=S(=O)(Nc1cccc2cccnc12)c1ccccc1	368*	-2	-9	0	0	/	58*
O=[N+]([O-])/C=C\c1ccc(N2CCOCC2)cc1	52*	3	-3	0	2	/	126*
N#C/C(=C/c1ccc(O)c(O)c1)C(=O)NCc1ccc(Cl)cc1	103*	0	12	0	3	/	22
COc1ccc(CNC(=O)[C@@H](NC(=O)C2CCN(C(=O)[C@@H](N)CC(C)C)CC2)C(C)C)cc1	-2	1	1	0	-2	/	/
C=CCOC(=O)c1cn(CC)c2nc(C)ccc2c1=O	1	0	5	0	-2	36	/
COc1ccccc1OCC(=O)NNC(=O)CCCC(=O)NNC(=O)COc1ccccc1OC	1	-1	-5	0	0	/	/
Cc1cccc(C)c1NC(=O)c1nc(S(=O)(=O)Cc2ccccc2)ncc1Cl	239*	-2	-11	0	2	/	271*
CC(Cc1ccc(O)c(O)c1)C(C)Cc1ccc(O)c(O)c1 (stereo not given)	83*	/	-2	/	24*	/	23
CCOc1ccc(CSCCNC(=S)Nc2ccccc2)cc1	4	46	-2	0	-5	36	/
O=C(CCC(=O)N1CCOCC1)NCCc1ccc(Cl)cc1Cl	1	0	-5	0	2	/	/
Cc1nn2cc(-c3ccc(Cl)cc3)cnc2c1Cl	5	-7	4	0	0	-10	/

Bioassay records from PubChem.
